Experimental data from ChEMBL document CHEMBL1221166, “Molecular basis of inverse agonism in a G protein-coupled receptor” (Nat Chem Biol, 2005).
The source made the active and inactive calls. The calls are words filed in the database; no cut-off is given here.

What was measured:
[1] = target: T1, Alpha-2A adrenergic receptor (Homo sapiens) (UniProt P08913); assay: Partial agonist activity at adrenergic alpha2A receptor expressed in HEK293 cells coexpressing yellow fluorescent and cyan fluorescent protein assessed as effect on kinetics of receptor conformational change by FRET assay; assay type: functional, cell-based
T1 sequence (whole entry): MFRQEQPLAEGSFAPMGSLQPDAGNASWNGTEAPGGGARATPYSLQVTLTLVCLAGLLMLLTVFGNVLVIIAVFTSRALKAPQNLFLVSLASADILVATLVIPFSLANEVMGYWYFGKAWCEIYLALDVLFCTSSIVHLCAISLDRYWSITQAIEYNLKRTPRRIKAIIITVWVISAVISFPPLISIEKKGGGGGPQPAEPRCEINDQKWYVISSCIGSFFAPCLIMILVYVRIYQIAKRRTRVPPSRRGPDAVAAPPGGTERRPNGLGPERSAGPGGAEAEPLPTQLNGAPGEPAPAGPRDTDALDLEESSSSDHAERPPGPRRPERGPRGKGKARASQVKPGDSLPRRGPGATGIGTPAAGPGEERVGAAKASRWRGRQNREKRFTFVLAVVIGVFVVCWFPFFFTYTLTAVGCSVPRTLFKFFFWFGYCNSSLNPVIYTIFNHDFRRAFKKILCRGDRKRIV
Outline: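 HEK293 cells expressing α2AAR tagged with CFP/YFP were superfused rapidly with ligand at room temperature. The time course of the corrected FYFP/FCFP ratio was fitted with a monoexponential equation to give kobs. kobs was then plotted against the percentage FRET change.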

[2] = target: T1, Alpha-2A adrenergic receptor (Homo sapiens); assay: Inverse agonist activity at adrenergic alpha2A receptor expressed in HEK293 cells coexpressing yellow fluorescent and cyan fluorescent protein assessed as increase in resonance signal at 100 uM by FRET assay; assay type: functional, cell-based
Outline: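 Single HEK293 cells expressing α2AAR tagged with CFP/YFP were grown on coverslips and kept at room temperature. They were continuously superfused with HEPES buffer at pH 7.4 (137 mM NaCl, 0.1% BSA), and ligand was applied by solenoid-valve rapid superfusion. YFP and CFP emissions were recorded by dual-emission photometry on a 100× oil objective. FRET was taken as the spillover-corrected ratio FYFP/FCFP, with photobleaching drift subtracted where needed.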

| Activity [1] | Activity [2] | Compound |
| --- | --- | --- |
| Active | – | Cc1cc(C(C)(C)C)c(O)c(C)c1CC1=NCCN1 |
| Active | – | COc1nc(C)nc(Cl)c1NC1=NCCN1 |
| Active | – | Clc1cccc(Cl)c1NC1=NCCN1 |

Further lines, the compound ahead of its results:

| Compound | Activity [1] | Activity [2] |
| --- | --- | --- |
| COC1(C2=NCCN2)COc2ccccc2O1 (stereo unspecified) | – | Active |
| NCCc1ccc(O)c(O)c1 | Active | – |
| CN1CC[C@]2(CCN3CCc4c(oc5ccccc45)[C@@H]3C2)N(C)C1=O | – | Active |
